Assay results from ChEMBL document CHEMBL4699639, “Discovery of Novel 2-Aniline-1,4-naphthoquinones as Potential New Drug Treatment for Leber's Hereditary Optic Neuropathy (LHON)” (J Med Chem, 2020).
Active and inactive are the calls of the source. The calls are words filed in the database; no cut-off is given here.

Legend:
SH-SY5Y [1] = test: Cytotoxicity against human SH-SY5Y cells assessed as reduction in cell viability at 25 uM incubated for 24 hrs by Celltiter-blue assay; format: cell-based
Summary of the method: (§1)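 HepG2 or SH-SY5Y seeded 10×10^3 per well the day before in 1 g/L glucose medium with 2% FBS. Medium replaced with fresh 2% FBS, 1 g/L glucose medium containing compound (25 µM) for 24 h at 37 °C. CellTiter-Blue added for 4 h, fluorescence read at 560/590 nm. Viability given as % of vehicle/untreated cells. Mean ± SEM of ≥3 independent runs.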

HepG2 [2] = test: Suppression of rotenone-induced ATP depletion in human HepG2 cells assessed as increase in rescue of ATP level at 1 uM incubated for 2 hrs by Celltiter-Glo assay; format: functional, cell-based
Summary of the method: (§2)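 HepG2 cells seeded 10×10^3 per well in 1 g/L glucose, 2% FBS medium the day before. Switched to glucose- and FBS-free medium containing 10 µM rotenone, with compound added at the same time, 2 h at 37 °C. ATP read by CellTiter-Glo luminescence, normalized to DMSO cells without rotenone. Mean ± SEM of ≥3 independent runs. Complex III inhibitors, where used, at 50 nM.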

[3] = Suppression of rotenone-induced ATP depletion in human HepG2 cells assessed as rescue of ATP level at 5 uM incubated for 2 hrs by Celltiter-Glo assay relative to control; format: functional; summary of the method: as §2
HepG2 [4] = test: Cytotoxicity against human HepG2 cells assessed as cell reduction in cell viability at 25 uM incubated for 24 hrs by Celltiter-blue assay; format: cell-based; settings: hepg2, 24 h; summary of the method: as §1
[5] = target: NAD(P)H dehydrogenase [quinone] 1 (Homo sapiens) (UniProt P15559); test: Substrate activity at recombinant NQO1 (unknown origin) assessed as reduction in NADH level at 20 uM measured for 6 mins by microplate reader analysis
[6] = target: NAD(P)H dehydrogenase [quinone] 1 (Homo sapiens) (UniProt P15559); test: Substrate activity at NQO1 in human HepG2 cells assessed as reduction in cell viability by WST-1 assay; format: cell-based
SH-SY5Y [7] = test: Cytotoxicity against human SH-SY5Y cells assessed as reduction in cell viability by WST-1 assay; format: cell-based
[8] = Cytotoxicity against […] assessed as reduction in cell viability by WST-1 assay; format: cell-based; settings: r28
[9] = target: NAD(P)H dehydrogenase [quinone] 1 (Homo sapiens) (UniProt P15559); test: Substrate activity at NQO1 in human HepG2 cells assessed as reduction in cell viability in presence of NQO1 inhibitor dicoumarol by WST-1 assay; format: cell-based
[10] = Suppression of rotenone-induced ATP depletion in human HepG2 cells assessed as rescue of ATP level incubated for 2 hrs by Celltiter-Glo assay relative to control; format: functional; design: concentration or dose not given beside the values; summary of the method: as §2
[11] = Cytotoxicity against human HepG2 cells assessed as cell viability at 25 uM incubated for 24 hrs by Celltiter-blue assay relative to control; format: cell-based; settings: read-out: Activity; summary of the method: as §1
[12] = Suppression of rotenone-induced ATP depletion in human HepG2 cells incubated for 2 hrs by Celltiter-Glo assay; format: functional, cell-based; settings: HepG2, 2 h; summary of the method: as §2
HepG2 [13] = test: Suppression of rotenone-induced ATP depletion in human HepG2 cells assessed as rescue of ATP level at 5 uM incubated for 2 hrs in presence of NQO1 inhibitor dicoumarol by Celltiter-Glo assay; format: functional, cell-based
HepG2 [14] = test: Suppression of rotenone-induced ATP depletion in human HepG2 cells assessed as rescue of ATP level at 5 uM incubated for 2 hrs in presence of NQO1 irreversible inhibitor ES936 by Celltiter-Glo assay; format: functional, cell-based
HepG2 [15] = test: Suppression of rotenone-induced ATP depletion in human HepG2 cells assessed as rescue of ATP level at 5 uM incubated for 2 hrs in presence of complex III inhibitor myxothiazol by Celltiter-Glo assay; format: functional, cell-based; summary of the method: as §2
HepG2 [16] = test: Suppression of rotenone-induced ATP depletion in human HepG2 cells assessed as rescue of ATP level at 5 uM incubated for 2 hrs in presence of complex III inhibitor antimycin by Celltiter-Glo assay; format: functional, cell-based; summary of the method: as §2
HepG2 [17] = test: Cytotoxicity against human HepG2 cells assessed as reduction in cell viability incubated for 24 hrs by Celltiter-blue assay; format: cell-based; settings: HepG2, 24 h
SH-SY5Y [18] = test: Cytotoxicity against human SH-SY5Y cells assessed as reduction in cell viability incubated for 24 hrs by Celltiter-blue assay; format: cell-based
HepG2 [19] = test: Suppression of rotenone-induced ATP depletion in human HepG2 cells assessed as increase in rescue of ATP level at 0.1 to 1 uM incubated for 2 hrs by Celltiter-Glo assay; format: functional, cell-based; settings: dose microM 0.1-1, time 2.0 hrs; summary of the method: as §2

NAD(P)H dehydrogenase [quinone] 1 (Homo sapiens), sequence (P15559 whole entry): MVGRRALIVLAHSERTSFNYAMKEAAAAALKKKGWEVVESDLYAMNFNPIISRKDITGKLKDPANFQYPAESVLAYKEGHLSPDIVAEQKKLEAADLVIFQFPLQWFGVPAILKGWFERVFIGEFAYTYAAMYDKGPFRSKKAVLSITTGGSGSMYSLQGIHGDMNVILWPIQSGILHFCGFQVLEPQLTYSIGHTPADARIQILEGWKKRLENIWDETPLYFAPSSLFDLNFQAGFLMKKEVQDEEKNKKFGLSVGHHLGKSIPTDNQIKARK

O=C1C=C(NCCc2ccccc2)C(=O)c2ccccc21
Activity (SH-SY5Y [1]): Toxic

O=C1C(Cl)=C(NCCc2ccccc2)C(=O)c2ccccc21
Activity (HepG2 [2]): Active

CSC1=C(Nc2cccc(C(F)(F)F)c2)C(=O)c2ccccc2C1=O
Activity (SH-SY5Y [1]): Non-Toxic

COC(=O)c1ccc(NC2=C(Cl)C(=O)c3ccccc3C2=O)cc1
Activity [3]: 70%
Activity (HepG2 [4]): Toxic
Activity (SH-SY5Y [1]): Toxic

CC1=C(CCCCCCCCCCO)C(=O)c2ccccc2C1=O
Activity (HepG2 [2]): inactive

O=C1C(Cl)=C(Nc2cccc(C(F)(F)F)c2)C(=O)c2ccccc21
Activity (HepG2 [2]): Active
Activity (HepG2 [4]): Toxic
Activity (SH-SY5Y [1]): Toxic

CNC1=C(Nc2ccccc2)C(=O)c2ccccc2C1=O
Activity (SH-SY5Y [1]): Non-Toxic
Activity [5]: inactive

COC1=C(Nc2ccccc2)C(=O)c2ccccc2C1=O
Activity (HepG2 [2]): inactive
Activity (SH-SY5Y [1]): Non-Toxic

CC1=C(Sc2ccccc2)C(=O)c2ccccc2C1=O
Activity [3]: 70%
Activity (SH-SY5Y [1]): Toxic

O=C1C=C(NCc2ccccc2)C(=O)c2ccccc21
Activity (HepG2 [2]): Active
Activity (SH-SY5Y [1]): Toxic

O=C1C(Cl)=C(NCc2cccc(C(F)(F)F)c2)C(=O)c2ccccc21
Activity (HepG2 [2]): Active

COC1=C(Nc2cccc(C(F)(F)F)c2)C(=O)c2ccccc2C1=O
Activity [6]: Active
Activity [3]: 70%
Activity (HepG2 [2]): Active
Activity (SH-SY5Y [1]): Non-Toxic
Activity (SH-SY5Y [7]): Non-Toxic
Activity [8]: Non-Toxic
Activity [9]: inactive

CCNC1=C(Nc2ccccc2)C(=O)c2ccccc2C1=O
Activity (HepG2 [2]): Active
Activity (SH-SY5Y [1]): Non-Toxic

O=C1C(Cl)=C(Nc2ccc(Nc3ccccc3)cc2)C(=O)c2ccccc21
Activity (HepG2 [4]): Toxic
Activity (SH-SY5Y [1]): Toxic

O=C1C(Cl)=C(Nc2ccccc2)C(=O)c2ccccc21
Activity (HepG2 [2]): Active

O=C1C(Nc2ccc(F)c(C(F)(F)F)c2)=C(SC(F)(F)F)C(=O)c2ccccc21
Activity [6]: Active
Activity (HepG2 [2]): Active
Activity (HepG2 [4]): Toxic
Activity (SH-SY5Y [1]): Toxic
Activity (SH-SY5Y [7]): Non-Toxic
Activity [8]: Non-Toxic
Activity [5]: Active
Activity [9]: inactive
Activity [10]: 58.6%
viability at 24 h, 25 µM [11]: 65.8%

CCCCNC1=C(Cl)C(=O)c2ccccc2C1=O
Activity [3]: 70%
Activity (SH-SY5Y [1]): Toxic

CC(C)SC1=C(Nc2cccc(C(F)(F)F)c2)C(=O)c2ccccc2C1=O
Activity (HepG2 [2]): Active
Activity (HepG2 [4]): Toxic
Activity (SH-SY5Y [1]): Toxic

O=C1C(Nc2cccc(C(F)(F)F)c2)=C(SC(F)(F)F)C(=O)c2ccccc21
Activity (HepG2 [2]): Active
Activity (HepG2 [4]): Toxic
Activity (SH-SY5Y [1]): Toxic

CCCCC1=C(C)C(=O)c2ccccc2C1=O
Activity (SH-SY5Y [1]): Toxic

O=C1C(Br)=C(NCCc2ccccn2)C(=O)c2ccccc21
Activity (SH-SY5Y [1]): Toxic

COC1=C(Nc2cc(C(F)(F)F)ccc2F)C(=O)c2ccccc2C1=O
Activity [6]: Active
Activity (HepG2 [2]): Active
Activity (SH-SY5Y [1]): Non-Toxic
Activity (SH-SY5Y [7]): Non-Toxic
Activity [8]: Non-Toxic
Activity [9]: inactive

O=C1C(Cl)=C(Nc2ccc(F)c(C(F)(F)F)c2)C(=O)c2ccccc21
Activity [10]: 40.3%
viability at 24 h, 25 µM [11]: 65.8%

CN(C)C1=C(Nc2ccccc2)C(=O)c2ccccc2C1=O
Activity (HepG2 [2]): Active

O=C1C=C(Nc2ccc(F)c(C(F)(F)F)c2)C(=O)c2ccccc21
Activity (SH-SY5Y [1]): Non-Toxic
Activity [10]: 54.5%
viability at 24 h, 25 µM [11]: 35.6%

CCOC1=C(Nc2ccccc2)C(=O)c2ccccc2C1=O
Activity (HepG2 [2]): inactive
Activity (SH-SY5Y [1]): Non-Toxic

CCSC1=C(Nc2cccc(C(F)(F)F)c2)C(=O)c2ccccc2C1=O
Activity [6]: Active
Activity (HepG2 [2]): Active
Activity (HepG2 [4]): Toxic
Activity (SH-SY5Y [1]): Toxic
Activity (SH-SY5Y [7]): Non-Toxic
Activity [8]: Non-Toxic
Activity [9]: inactive

O=C1C(Nc2ccccc2)=C(Oc2ccccc2)C(=O)c2ccccc21
Activity (HepG2 [2]): inactive

O=C1C(Cl)=C(Nc2cccc(O)c2)C(=O)c2ccccc21
Activity [6]: Active
Activity (SH-SY5Y [7]): Non-Toxic
Activity [8]: Non-Toxic
Activity [9]: inactive

CC1=C(Nc2ccc(F)c(C(F)(F)F)c2)C(=O)c2ccccc2C1=O
EC50 [12]: 0.91 µM
Activity [6]: Active
Activity (HepG2 [2]): Active
Activity (SH-SY5Y [1]): Non-Toxic
Activity (SH-SY5Y [7]): Non-Toxic
Activity [8]: Non-Toxic
Activity (HepG2 [13]): inactive
Activity (HepG2 [14]): inactive
Activity (HepG2 [15]): inactive
Activity (HepG2 [16]): inactive
IC50 (HepG2 [17]): > 100 µM
IC50 (SH-SY5Y [18]): > 100 µM
Activity (HepG2 [19]): Active
Activity [9]: inactive
Activity [10]: 52.6%
viability at 24 h, 25 µM [11]: 101%

O=C(OC1=C(c2ccccc2)C(=O)c2ccccc2C1=O)c1cccc([N+](=O)[O-])c1
Activity (SH-SY5Y [1]): Toxic

CC(C)OC1=C(Nc2ccccc2)C(=O)c2ccccc2C1=O
Activity (HepG2 [2]): inactive

CC1=C(SC(C)(C)C)C(=O)c2ccccc2C1=O
Activity [3]: 70%
Activity (SH-SY5Y [1]): Toxic

CC1=C(CCCC(=O)NCCc2ccc(O)cc2)C(=O)c2ccccc2C1=O
EC50 [12]: 0.8 µM
IC50 (HepG2 [17]): > 100 µM
IC50 (SH-SY5Y [18]): 76 µM
Activity (HepG2 [19]): Active
Activity [5]: inactive

O=C1C=C(NCCCCO)C(=O)c2ccccc21
Activity (SH-SY5Y [1]): Toxic

O=C1C(Cl)=C(NCc2ccccc2)C(=O)c2ccccc21
Activity [3]: 70%
Activity (HepG2 [2]): Active
Activity (SH-SY5Y [1]): Toxic

CSC1=C(Nc2cc(C(F)(F)F)ccc2F)C(=O)c2ccccc2C1=O
Activity (HepG2 [2]): Active
Activity (SH-SY5Y [1]): Non-Toxic

CNC1=C(Nc2ccc(F)c(C(F)(F)F)c2)C(=O)c2ccccc2C1=O
Activity (SH-SY5Y [1]): Non-Toxic
Activity [5]: inactive
Activity [10]: 14.7%
viability at 24 h, 25 µM [11]: 95.8%

O=C1C(Cl)=C(NCCc2cccc(C(F)(F)F)c2)C(=O)c2ccccc21
Activity (HepG2 [2]): Active
